Screening data deposited in PubChem by several laboratories.
MT stabilizer: microtubule stabilizers in HeLa cells, primary screen, imaging, high-content imaging; HeLa tubulin immunostaining HCS, 24 h; share of cells brighter than vehicle mean+2SD; % tubulin-high responders, % at 10 µM; 200,000 tested, 0.83% active;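 active means plate Z-score above 3 for both tubulin-high and condensed-nucleus cell shares, with cell loss under 80%, at 10 µM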;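 further: anti alpha tubulin signal scored within the nucleus-defined area of each cell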
Ins promoter up: insulin promoter activators in MIN6 cells, imaging, high-content screening, mouse beta cells. MIN6 insulin promoter-GFP reporter; hits give high values. z-score at 5 µM. 190,000 tested, 0.3% active. AID 1625, 2009;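 active means z-score above 3 at 5 µM with at least 500 cells counted in the well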
b-catenin transl: modulators of beta-catenin nuclear translocation, primary screen, imaging, HeLa cells, immunofluorescence, high-content; 190,000 tested, 0.3% active; nuclear translocation activity, % at 5 µM; AID 1665, 2009;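 active means nuclear translocation activity above 50% at 5 µM, with a well cell count of 50 or more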;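 further: per-cell ratio of nuclear to cytoplasmic median beta-catenin stain intensity; plate controls were DMSO negative control for no effect and GSK-3 inhibitor IX positive control for full effect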
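System: HeLa cells, endogenous beta-catenin; compound dosing: 5 µM primary single dose, 0.1% DMSO, 0.02–20 µM confirmation series; incubation: 24 h compound exposure at 37°C, 5% CO2; signal: beta-catenin immunofluorescence imaging with DAPI; evaluation: % activation, nuclear-to-cytoplasmic median beta-catenin signal ratio per cell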
Autophagy mod: autophagy modulators in MEF cells, primary screen, imaging, high-content, MEF GFP-LC3; MEF GFP-LC3 puncta imaging; test concentration mostly 10 µM; calls only at 10 µM (by protocol); 190,000 tested, 0.98% active; AID 463193, 2010;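 active means percentage of spot-positive cells more than 3 SD above its plate mean, without a fluorescence outlier flag or 80% toxicity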;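 further: spot-positive cell cutoff set from DMSO-treated cells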
Wee1 stabilizer: Wee1 degradation inhibitors, primary screen, cell-based, HeLa, Wee1K328M-luciferase, luminescence; Wee1-like protein kinase (Homo sapiens), P30291; HeLa Luc-Wee1K328M stability; 100% = proteasome inhibitor MG132 effect; reporter increase, % at 5 µM; 220,000 tested, 1.2% active; AID 1321, 2008;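 active means activation above the mean of all tested compounds plus 3 SD, set per screening run, cut at about 8.8% in these data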;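 further: cells exposed to compound for 20 h before luminescence read; 0% = DMSO alone and 100% = MG132 at 30 µM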
* marks the source's active call; other numbers are inactive results. The list is not random: actives were taken first. Their share in the collection is about 2.9%.

C=CCN1C(=O)S/C(=C\c2ccc(N3CCOCC3)cc2C)C1=O was read as MT stabilizer 2, Ins promoter up 0.61, b-catenin transl -3, Autophagy mod active and Wee1 stabilizer 1.
Screening COc1cc(/C=N/NC(=O)Nc2cccc3nsnc23)cc(OC)c1OC returned MT stabilizer 2, Ins promoter up -1.6, b-catenin transl -1, Autophagy mod inactive and Wee1 stabilizer 1.
`CC(C)OCCCNC(=O)c1ccncc1` gave MT stabilizer 2, Ins promoter up 0.96, b-catenin transl -6, Autophagy mod inactive and Wee1 stabilizer -1.
For CS(=O)(=O)N(Cc1ccc(C(=O)NN=C2CCCC2)cc1)c1ccccc1 the results were MT stabilizer 2, Ins promoter up 0.1, Autophagy mod inactive and Wee1 stabilizer 9.3*.
For CC1CCC(C(C)C)C(OC(=O)Cn2c(-c3ccc(F)cc3)[n+](C)c3ccccc32)C1 (stereo not given) the results were MT stabilizer 2, Ins promoter up -1.9, Autophagy mod inactive and Wee1 stabilizer -2.
Screening COc1cccc(-c2ccc3c(N)c(C(=O)NC4CC4)sc3n2)c1 returned Ins promoter up -0.98, b-catenin transl -2 and Wee1 stabilizer -1.
Screening COc1cccc(N/C(N)=N/c2nc(CSc3ccccn3)cc(=O)[nH]2)c1 returned MT stabilizer 5, Ins promoter up 0.07, b-catenin transl -2, Autophagy mod active and Wee1 stabilizer 5.
Screening CSc1ccccc1NC(=O)CSCc1ccc(C)cc1 returned MT stabilizer 30*, Ins promoter up 0.53, b-catenin transl 7, Autophagy mod inactive and Wee1 stabilizer -2.
O=C(c1ccc(Cl)cc1)c1ccc(OCC(=O)N2CCOCC2)cc1 was read as MT stabilizer 2, Autophagy mod inactive and Wee1 stabilizer 9.6*.
For COC(=O)c1ccccc1NC1CC(=O)N(c2c(C)cccc2C)C1=O (stereo not given) the results were MT stabilizer 2, Ins promoter up 0.73, b-catenin transl 1, Autophagy mod inactive and Wee1 stabilizer -1.
COc1ccc(OC)c(C2CC(=O)c3c([nH]c(C(=O)OC(C)C)c3C)C2)c1 (stereo not given) was read as MT stabilizer 8, Ins promoter up 0.53, Autophagy mod active and Wee1 stabilizer 2.
Screening Cc1cc(C)c2nc(SCC(=O)N3CC(=O)Nc4ccccc43)c(C#N)cc2c1 returned MT stabilizer 10, b-catenin transl 44, Autophagy mod active and Wee1 stabilizer 0.
For CCOC(=O)c1cnn(-c2ccc(Cl)cc2)c1C1CCN(C(=O)OC(C)(C)C)CC1 the results were MT stabilizer 1, Ins promoter up -0.21, Autophagy mod inactive and Wee1 stabilizer 1.
Screening O=C(CN1CCOCC1)Nc1cccc(Cl)c1Cl returned MT stabilizer 2, Ins promoter up 0.2, b-catenin transl -2, Autophagy mod inactive and Wee1 stabilizer -3.
`COc1cc(OC)cc(C(=O)N[C@H](C(=O)OCC(=O)N2CCc3ccccc32)C(C)C)c1` gave MT stabilizer 5, Ins promoter up 0.52, b-catenin transl -3, Autophagy mod inactive and Wee1 stabilizer -1.
`Cc1ccc2nc(/C(C#N)=C/c3cn[nH]c3-c3ccc(F)cc3)[nH]c2c1` gave MT stabilizer 36*, Ins promoter up -0.67, b-catenin transl 100*, Autophagy mod inactive and Wee1 stabilizer 5.
Screening Cc1ccc(-c2nc(C#N)c(N3CCCCC3)o2)cc1 returned MT stabilizer 1, Ins promoter up -0.04, Autophagy mod inactive and Wee1 stabilizer 9.7*.
Screening Clc1ccc2oc(-c3ccccn3)nc2c1 returned MT stabilizer 1, Ins promoter up 3*, b-catenin transl 0, Autophagy mod inactive and Wee1 stabilizer 2.
`Cc1c(NC(=S)NNC(=O)CCC(=O)O)c(=O)n(-c2ccccc2)n1C` gave Ins promoter up -0.67, b-catenin transl -1 and Wee1 stabilizer -2.
`Cc1c(C=O)c(=O)n(-c2ccccc2)n1-c1ccccc1` gave MT stabilizer 4, Ins promoter up 0.26, b-catenin transl -3, Autophagy mod inactive and Wee1 stabilizer 3.
